Shown is part of a subset that was picked to be rich in hits.
Beta2AR agonist – human beta-2 adrenergic receptor agonism by FAP; response, % (no concentration beside the values); hit rate 0.43% among 340,000; AID 504454; Am2.2-beta2AR cells, FAP receptor internalization, flow cytometry; P07550;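 active = response above a set limit, near 3 SD of response in nonfluorescent compounds, cut at about 42% in these data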
Target sequence (P07550 whole entry, looked up): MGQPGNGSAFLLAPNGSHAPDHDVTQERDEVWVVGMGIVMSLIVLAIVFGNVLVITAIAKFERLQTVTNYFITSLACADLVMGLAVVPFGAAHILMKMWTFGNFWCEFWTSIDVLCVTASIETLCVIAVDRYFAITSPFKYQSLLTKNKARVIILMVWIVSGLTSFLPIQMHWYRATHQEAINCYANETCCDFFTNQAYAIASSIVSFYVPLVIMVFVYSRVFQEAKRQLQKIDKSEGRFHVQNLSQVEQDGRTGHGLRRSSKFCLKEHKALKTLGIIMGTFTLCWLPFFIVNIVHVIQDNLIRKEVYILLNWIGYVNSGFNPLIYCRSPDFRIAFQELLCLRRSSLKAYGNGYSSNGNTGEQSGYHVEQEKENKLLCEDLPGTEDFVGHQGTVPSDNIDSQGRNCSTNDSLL
XBP1 UPR activ – adaptive UPR (XBP1) activation; CHO-XBP1 luciferase reporter, IRE1-XBP1 UPR activation, luminescence; percent of tunicamycin response, DMSO as zero; hit rate 0.33% among 330,000; activation, % at 20 µM; AID 463104;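 active = versus positive control, 20 µM dose yields 30% or more activation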
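Material: CHO cell line with stable XBP1 luciferase reporter; buffer or medium: F12 medium containing 10% fetal bovine serum; compound: single point, 20 µM final compound, 1% DMSO; incubation: 6 h treatment, 37 °C; measured by: glow luminescence from Steady-Glo reagent; evaluation: activation, % of tunicamycin; control set: tunicamycin high, DMSO low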
pCIP destab – p/CIP protein destabilization | Q05BA5 | F442A p/CIP-EGFP cells, EGFP fluorescence, 16 h | decrease of EGFP signal, % at 10 µM | hit rate 0.01% among 290,000 | AID 1984;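 active = EGFP signal decrease of at least 30% at 10 µM or well 3 SD below plate mean, unless failing retest; inactive = the rest, including hits failing retest or dose response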
UPR CHOP act – activators of apoptotic arm of unfolded protein response (CHOP); CHO-CHOP luciferase reporter, UPR activation, luminescence; percent of tunicamycin response over DMSO baseline; activation, % at 10 µM; hit rate 0.34% among 330,000; AID 449763;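 active = at 10 µM dose, activation of 40% or more, normalized to positive control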
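assay system = CHO CHOP reporter cells | amount = 500 CHO-CHOP cells per well | buffer or medium = F12 with 10% FBS | incubation = 16-18 h cell attachment, then 6 h compound exposure, 37 °C | detection = luminescence read with Steady-Glo | read-out = percent activation relative to tunicamycin control | controls = tunicamycin high control, DMSO low control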
CHOP inhibitor – inhibitors of CHOP induction in ER stress response; CHO-K1 CHOP-promoter luciferase, tunicamycin-induced, 15-18 h; inhibition, % at 10 µM; AID 2732; hit rate 3.8% among 220,000;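 active = compounds that reduced the stress-induced luciferase reporter signal by more than about 70% of percent inhibition, limit read from the data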
Dynein transport – dynein cargo transport inhibition; 3617.4 mouse cells, GR-EGFP nuclear translocation imaging; test concentration mostly 20 µM; stimulated with dexamethasone, 1 µM; stronger effect = lower value; z-score, hits read low; hit rate 0.47% among 220,000; AID 1381;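 active = plate z-score of nuclear minus cytoplasmic receptor signal below a set negative limit, without overly bright fluorescence or cell loss, cut at about -3.5 in these data, passing the limit was not always enough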;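 note: z-score of nuclear minus cytoplasmic ring GR-EGFP intensity difference per well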
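Buffer or medium: tet-free medium with charcoal-stripped serum / Also added: dexamethasone agonist, 1.0 µM final, for 30 min / Timing: induction 48 h, compound 1 h, agonist 30 min / Measured by: high-content fluorescence imaging after fixation / Read-out: nuclear-to-cytoplasmic GR-EGFP distribution per well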
Large screens that a line does not name were inactive.

CN(Cc1ccccc1)c1nc2c(c(=O)[nH]c(=O)n2C)n1CCSc1ncccn1	none (no result: Beta2AR agonist, XBP1 UPR activ, pCIP destab, UPR CHOP act, CHOP inhibitor)
O=S(=O)(Nc1cc(Cl)cc(Cl)c1)N1CCOCC1	none (no result: CHOP inhibitor, Dynein transport)
O=C(O)CCN1C(=O)/C(=C/c2ccc(-c3nc4ccccc4s3)o2)SC1=S	none
CSC1=C(C#N)C(c2ccc(C(C)C)cc2)CC(=O)N1 (stereo unspecified)	CHOP inhibitor 73
CC1CCc2sc(C(=O)OC(C)C(=O)Nc3ncc(Cl)cc3Cl)cc2C1 (stereo unspecified)	CHOP inhibitor 90.0 (no result: Beta2AR agonist)
Clc1nccnc1N/N=C/c1ccc(Br)cc1	none (no result: CHOP inhibitor, Dynein transport)
O=C(COc1ccc(Cl)cc1)Nc1nnc(-c2ccc3c(c2)CCCC3)o1	CHOP inhibitor 87
CC(=O)Nc1ccc(NC(=O)C(C)Oc2ccccc2C(=O)NCc2ccccc2)cc1 (stereo unspecified)	none (no result: pCIP destab, CHOP inhibitor, Dynein transport)
Cc1ccccc1Nc1c(F)c(F)c(F)c(F)c1C(=O)O	none
CSC(=N)N	none (no result: Beta2AR agonist, XBP1 UPR activ, pCIP destab, UPR CHOP act, Dynein transport)
C=CCNc1sc(C(=O)c2ccccc2)c(N)c1-c1nc2ccccc2s1	CHOP inhibitor 82
Cc1ccc(C)c(N2CCN(C(=S)Nc3ccc4nc(N5CCOCC5)cc(C)c4c3)CC2)c1	none
COc1ccc(-c2n[nH]c(C)c2-c2ccc(Cl)cc2)c(O)c1OC	CHOP inhibitor 90
CCc1cc2ccc(OC)cc2nc1SCC(=O)NNC(C)=O	none
COc1ccc(CN(C)Cc2cc(=O)n3ccsc3n2)c(OC)c1OC	none
CSc1ncc(C(=O)Nc2ccccc2)cn1	none (no result: CHOP inhibitor, Dynein transport)
Fc1ccc(Oc2cc(N3CCOCC3)nc(-c3ccccc3)n2)c(F)c1	CHOP inhibitor 87
CCCC1Cc2c(sc(NC(=S)NC(=O)c3ccccc3)c2C#N)CO1 (stereo unspecified)	CHOP inhibitor 86 (no result: Beta2AR agonist)
COc1ccc(/C=N/NC(=O)COc2ccc(Cl)cc2Cl)cc1Cn1nc(C)cc1C	CHOP inhibitor 93
Cc1nc(Nc2ccc(Cl)cc2)c2nnn(Cc3ccccc3)c2n1	CHOP inhibitor 96
CN(Cc1ccc(F)cc1)S(=O)(=O)c1nnc(NC(=O)c2ccccc2)s1	none (no result: CHOP inhibitor, Dynein transport)
O=C1CCCN1c1ccc(S(=O)(=O)NCCOc2ccccc2)cc1	none
NC(=O)CCN1CCN(Cc2nc(C(c3ccccc3)c3ccccc3)no2)CC1	none
Cc1cccc(N2CCN(C(=S)Nc3ccc4nc(N5CCOCC5)cc(C)c4c3)CC2C)c1 (stereo unspecified)	CHOP inhibitor 88
O=C(COC(=O)/C=C/c1cccc(Br)c1)NC1CCCC1	none (no result: pCIP destab, CHOP inhibitor, Dynein transport)
CCCN(CCC)S(=O)(=O)c1ccc(NC(=O)Cc2cccs2)cc1	none
O=C1Nc2ccccc2/C1=N/N=C/c1ccc(-c2ccc([N+](=O)[O-])cc2)o1	Beta2AR agonist 43 (no result: XBP1 UPR activ, UPR CHOP act)
Cn1c(/C=N/Nc2nc3ccccc3[nH]2)nc2ccccc21	none
Cc1ccccc1N1C(=O)C(Oc2ccc(Cl)cc2)C1CNCCCOC(C)C (stereo unspecified)	none
Cc1cc(C)c(NC(=O)C[C@H](CC(=O)O)c2cccc3ccccc23)c(C(=O)N2CCC3(CCCC3)CC2)c1	none (no result: Beta2AR agonist, XBP1 UPR activ, pCIP destab, UPR CHOP act, Dynein transport)
COCCCNC(=O)CCn1nc(-c2ccc(Cl)cc2)ccc1=O	none (no result: CHOP inhibitor, Dynein transport)
COc1cccc(/C=N/Nc2cc(-n3nc(C)cc3-c3ccccc3)ncn2)c1O	CHOP inhibitor 91.9
Cn1c(SCC(=O)c2ccc(O)c(O)c2)nnc1-c1cccs1	none
COc1ccc(CC(=O)OCC(=O)Nc2cccnc2Cl)cc1OC	none
COc1ccccc1C(=O)Nc1nnc(-c2ccc3c(c2)CCCC3)o1	CHOP inhibitor 80
Cc1ccc(S(=O)(=O)c2cc3cc(Br)ccc3oc2=O)cc1	none
Clc1ccc(-c2n[nH]c3c2CCCC3)cc1	none
CN(/N=C/c1ccc(-c2ccc([N+](=O)[O-])cc2)o1)c1ccccc1	none (no result: CHOP inhibitor, Dynein transport)
O=C1c2cccc3cccc(c23)C(=O)N1CC1CCN(CC(O)COc2ccc3ccccc3c2)CC1 (stereo unspecified)	Beta2AR agonist 81.9 (no result: pCIP destab, CHOP inhibitor, Dynein transport)
CCOC(=O)c1c(C)oc2c1c(C=NCc1ccccn1)c(O)c1ccccc12	CHOP inhibitor 82.2 (no result: XBP1 UPR activ, UPR CHOP act)
Cc1nc(Nc2ccc(S(=O)(=O)N3CCCCC3C)cc2)c2nnn(Cc3ccccc3)c2n1 (stereo unspecified)	CHOP inhibitor 74
O=C(Nc1ccc(Cl)cc1)C1C2CCC3C(CCC21)C3(Cl)Cl (stereo unspecified)	CHOP inhibitor 72 (no result: XBP1 UPR activ, UPR CHOP act)
Cc1ccc(NC(CNS(=O)(=O)c2ccc(Cl)cc2)c2ccccc2)cc1 (stereo unspecified)	CHOP inhibitor 104
Cc1ccc(C)c(N2CCN(C(=S)Nc3ccc4nc(N5CCN(C)CC5)cc(C)c4c3)CC2)c1	CHOP inhibitor 77
O=C1CCc2cc(S(=O)(=O)N3CCN(c4cccc(C(F)(F)F)c4)CC3)ccc2N1	CHOP inhibitor 87
Cc1ccc(CN2CCN(CC(=O)NCCCN3CCN(c4ccc(F)cc4)CC3)C2=O)cc1	CHOP inhibitor 73
CC1CC(C)(C)N2C(=O)C3(Nc4ccccc4S3)c3cccc1c32 (stereo unspecified)	CHOP inhibitor 91.4
O=C(COC(=O)CCC(NC(=O)OCc1ccccc1)C(=O)OCC(=O)Nc1ccccc1)Nc1ccccc1 (stereo unspecified)	none
CCN1CCN(CCc2nc3cc(NC(=O)COc4ccccc4)ccc3n2C)CC1	none (no result: CHOP inhibitor, Dynein transport)
O=C(c1ccc(Cl)cc1[N+](=O)[O-])N(Cc1ccccc1)Cc1ccccc1	CHOP inhibitor 73 (no result: Beta2AR agonist)
O=C(c1ccc([N+](=O)[O-])o1)N1CCN(Cc2ccccc2)CC1	none (no result: CHOP inhibitor, Dynein transport)
N/C(=N\OC(=O)C(c1ccccc1)c1ccccc1)c1ccccn1	Beta2AR agonist 58
Cc1ccc(N2CC(C(=O)N/N=C/c3cccc([N+](=O)[O-])c3)CC2=O)cc1 (stereo unspecified)	none
O=c1[nH]c(/C=C/c2ccccc2[N+](=O)[O-])nc2ccccc12	CHOP inhibitor 82
Cc1nn(-c2ccccc2)c2sc(C(=O)N3CCCCC3)cc12	CHOP inhibitor 82
Cc1cccc(-c2cc3c(N=O)c4ccccc4c-3n[nH]2)c1	CHOP inhibitor 85
Cn1cnc2c(NC3CCCC3)ncnc21	none (no result: Beta2AR agonist, XBP1 UPR activ, pCIP destab, UPR CHOP act, Dynein transport)
COc1cc(NC(=O)Nc2ccccc2)c(OC)cc1NC(=O)CN1CCCCC1	CHOP inhibitor 90
N#C/C(C(=O)NCc1ccccc1)=C1/N=C(NC(=O)c2ccco2)c2ccccc21	none
COc1ccc(C(=O)Nc2nc(C)c3cc4c(cc3n2)OCO4)cc1	CHOP inhibitor 72
Cc1[nH]c2ccccc2c1C(=O)/C=C/c1ccccc1Cl	CHOP inhibitor 90
COc1ccc(NC(C)C(=O)N/N=C/c2ccccc2OCc2ccc(Br)cc2)cc1 (stereo unspecified)	none
COc1ccc(Cl)cc1NC(=O)c1sc2nc(C)nc(N3CCOCC3)c2c1C	none (no result: CHOP inhibitor, Dynein transport)
Fc1ccc(NC(=S)N/N=C/c2cccc(Br)c2)c(F)c1	CHOP inhibitor 95.2

Compound activity: PubChem BioAssay, several laboratories
